What was measured:
Type in all cases: functional
[1] = test system: LoVo; assay: Cytotoxicity against hormone-independent human LoVo cells at 4 mM after 12 hrs by CCK-8 assay
In short: (§1)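 For LoVo colorectal adenocarcinoma cells, cultured in DMEM supplemented with FBS and penicillin-streptomycin (37 °C, 5% CO2), 2.5 × 10^4 cells/well were plated 12 h ahead, then treated 12 h. Read-out: CCK-8 (10% in serum-free medium, 3 h), absorbance 450 nm. Percent viability = 100 × (S−B)/(K−B) using blank and control wells.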

[2] = test system: A549; assay: Cytotoxicity against hormone-independent human A549 cells at 8 mM after 12 hrs by CCK-8 assay
In short: (§2)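 A549 adherent cells in DMEM with FBS and penicillin-streptomycin at 37 °C, 5% CO2. Seeded at 1 × 10^4 cells/well and attached for 12 h. Compound applied for 12 h, followed by 3 h in serum-free medium with 10% CCK-8. OD at 450 nm. Viability expressed as 100 × (S−B)/(K−B) relative to untreated cells.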

[3] = test system: K562; assay: Cytotoxicity against human K562 cells at 2 mM after 12 hrs by CCK-8 assay
In short: (§3)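 Suspension K562 cells maintained in RPMI 1640 with FBS and penicillin-streptomycin at 37 °C, 5% CO2. Seeded at 2 × 10^4 cells/well and exposed 12 h at the given concentration. Then incubated 3 h with 10% CCK-8 in serum-free medium. OD 450 nm. Viability% = 100 × (S−B)/(K−B) versus blank and untreated control.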

[4] = test system: MCF7; assay: Cytotoxicity against hormone-dependent human MCF7 cells at 4 mM after 12 hrs by CCK-8 assay
In short: (§4)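 MCF-7 monolayers grown in DMEM plus FBS and penicillin-streptomycin (37 °C, 5% CO2), plated 5 × 10^4 cells/well 12 h before dosing. Exposure 12 h at the listed concentration. Viability measured by WST-8 (CCK-8) reduction: 10% CCK-8 in serum-free medium, 3 h, absorbance 450 nm. Viability% = 100 × (sample−blank)/(control−blank).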

[5] = test system: MCF7; assay: Cytotoxicity against hormone-dependent human MCF7 cells at 2 mM after 12 hrs by CCK-8 assay; in short: as §4
[6] = test system: MCF7; assay: Cytotoxicity against hormone-dependent human MCF7 cells at 6 mM after 12 hrs by CCK-8 assay; in short: as §4
[7] = test system: HeLa; assay: Cytotoxicity against hormone-dependent human HeLa cells at 2 mM after 12 hrs by CCK-8 assay
In short: (§5)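 HeLa cells (adherent) in F-12K medium with fetal bovine serum and penicillin-streptomycin, 37 °C, 5% CO2. Seeded at 1 × 10^4 cells/well and allowed to form a monolayer for 12 h. Treated 12 h at the stated concentration. Medium then replaced with serum-free medium containing 10% CCK-8 for 3 h. OD read at 450 nm. Viability% = 100 × (S−B)/(K−B) against blank and untreated control.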

[8] = test system: HeLa; assay: Cytotoxicity against hormone-dependent human HeLa cells at 6 mM after 12 hrs by CCK-8 assay; in short: as §5
[9] = test system: K562; assay: Cytotoxicity against human K562 cells at 6 mM after 12 hrs by CCK-8 assay; in short: as §3
[10] = test system: HeLa; assay: Cytotoxicity against hormone-dependent human HeLa cells at 8 mM after 12 hrs by CCK-8 assay; in short: as §5
[11] = test system: K562; assay: Cytotoxicity against human K562 cells at 8 mM after 12 hrs by CCK-8 assay; in short: as §3
[12] = test system: K562; assay: Cytotoxicity against human K562 cells at 4 mM after 12 hrs by CCK-8 assay; in short: as §3
[13] = test system: MCF7; assay: Cytotoxicity against hormone-dependent human MCF7 cells at 8 mM after 12 hrs by CCK-8 assay; in short: as §4
[14] = test system: LoVo; assay: Cytotoxicity against hormone-independent human LoVo cells at 2 mM after 12 hrs by CCK-8 assay; in short: as §1
[15] = test system: A549; assay: Cytotoxicity against hormone-independent human A549 cells at 4 mM after 12 hrs by CCK-8 assay; in short: as §2
[16] = test system: LoVo; assay: Cytotoxicity against hormone-independent human LoVo cells at 6 mM after 12 hrs by CCK-8 assay; in short: as §1
[17] = test system: A549; assay: Cytotoxicity against hormone-independent human A549 cells at 2 mM after 12 hrs by CCK-8 assay; in short: as §2
[18] = test system: LoVo; assay: Cytotoxicity against hormone-independent human LoVo cells at 8 mM after 12 hrs by CCK-8 assay; in short: as §1
[19] = test system: A549; assay: Cytotoxicity against hormone-independent human A549 cells at 6 mM after 12 hrs by CCK-8 assay; in short: as §2
[20] = test system: HeLa; assay: Cytotoxicity against hormone-dependent human HeLa cells at 4 mM after 12 hrs by CCK-8 assay; in short: as §5

OC[C@H]1SC(O)[C@H](O)[C@@H](O)[C@@H]1O (stereo not given in full)
Activity [1]: 54% | Activity [2]: 97% | Activity [3]: 6% | Activity [4]: 25% | Activity [5]: 17% | Activity [6]: 40% | Activity [7]: 70% | Activity [8]: 99% | Activity [9]: 94% | Activity [10]: 98% | Activity [11]: 98% | Activity [12]: 45% | Activity [13]: 49% | Activity [14]: 28% | Activity [15]: 96% | Activity [16]: 85% | Activity [17]: 79% | Activity [18]: 88% | Activity [19]: 96% | Activity [20]: 90%

OC[C@@]12CO[C@H](O1)[C@H](O)[C@@H](O)[C@H]2O
Activity [1]: 7% | Activity [2]: 7% | Activity [4]: 2% | Activity [5]: 6% | Activity [6]: 5% | Activity [7]: 4% | Activity [10]: 3% | Activity [13]: 3% | Activity [14]: 9% | Activity [15]: 4% | Activity [16]: 13% | Activity [17]: 23% | Activity [18]: 12% | Activity [19]: 5% | Activity [20]: 4%

O[C@@H]1[C@@H](O)[C@H](O)[C@]2(CO2)[C@@H](O)[C@H]1O
Activity [2]: 26% | Activity [3]: 6% | Activity [4]: 46% | Activity [5]: 22% | Activity [6]: 53% | Activity [8]: 2% | Activity [9]: 26% | Activity [10]: 7% | Activity [11]: 36% | Activity [12]: 20% | Activity [13]: 66% | Activity [16]: 5% | Activity [18]: 24% | Activity [19]: 20%

OCC1(O)SC[C@@H](O)C(O)C1O (single isomer, unassigned)
Activity [1]: 25% | Activity [2]: 55% | Activity [4]: 7% | Activity [5]: 3% | Activity [6]: 3% | Activity [7]: 28% | Activity [8]: 48% | Activity [10]: 51% | Activity [13]: 2% | Activity [14]: 28% | Activity [15]: 44% | Activity [16]: 32% | Activity [17]: 44% | Activity [18]: 42% | Activity [19]: 46% | Activity [20]: 30%

Reference: ChEMBL document CHEMBL3232828, “A potential CARB-pharmacophore for antineoplastic activity: part 1” (2014)
